Results reported in ChEMBL document CHEMBL1155876 (J Med Chem, 2008).

Tests used:
MCF7 = assay: Antiproliferative activity against human MCF7 cells; assay type: functional, cell-based
Method in brief: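 HCT116, HT29 or MCF7 cells were seeded on day 0 in 1:1 Ham's F12/DMEM-high glucose with 10% FBS and 2 mM L-glutamine, then kept overnight at 37 °C in 5% CO2. On day 1, inhibitor in DMSO, diluted 20-fold in serum- and glutamine-free medium, was added. Viability was read on day 4 as total ATP by CellTiter-Glo luminescence.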

MOLT-4 = assay: Cell cycle arrested in human MOLT4 cells assessed as accumulation at G2/M phase after 24 hrs; assay type: functional, cell-based; settings: MOLT-4, 24 h
Method in brief: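 MOLT-4 leukemia cells were exposed to 3-fold serial dilutions for 24 h at 37 °C. Cells were then resuspended in Tris pH 7.4/NaCl buffer containing 0.2% BSA and 0.1% NP-40, and treated on ice for 30 min with 60 U/mL RNase A and 20 µg/mL propidium iodide. DNA content was measured by FACS.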

[1] = target: Cyclin-dependent kinase 3 (Homo sapiens) (UniProt Q00526); assay: Inhibition of CDK3/CyclinE assessed as residual enzyme activity at 1 uM
[2] = target: CDK6/cyclin D3 (Homo sapiens) (UniProt P30281+Q00534); assay: Inhibition of CDK6/CyclinD3 assessed as residual enzyme activity at 1 uM; assay type: protein-complex assay
[3] = Inhibition of CDK9/CyclinT1 assessed as residual enzyme activity at 1 uM
[4] = target: Serine/threonine-protein kinase Nek2 (Homo sapiens) (UniProt P51955); assay: Inhibition of NEK2 at assessed as residual enzyme activity at 1 uM
[5] = target: Tyrosine-protein kinase ABL1 (Homo sapiens) (UniProt P00519); assay: Inhibition of Abl at assessed as residual enzyme activity at 1 uM
[6] = target: Tyrosine-protein kinase ABL1 (Homo sapiens) (UniProt P00519); assay: Inhibition of human Abl assessed as residual enzyme activity at 0.1 uM
[7] = target: ALK tyrosine kinase receptor (Homo sapiens) (UniProt Q9UM73); assay: Inhibition of human ALK assessed as residual enzyme activity at 0.1 uM
[8] = target: NUAK family SNF1-like kinase 1 (Homo sapiens) (UniProt O60285); assay: Inhibition of human ARK5 kinase assessed as residual enzyme activity at 0.1 uM
[9] = target: Tyrosine-protein kinase receptor UFO (Homo sapiens) (UniProt P30530); assay: Inhibition of human Axl kinase assessed as residual enzyme activity at 0.1 uM
[10] = target: Tyrosine-protein kinase BTK (Homo sapiens) (UniProt Q06187); assay: Inhibition of human BTK kinase assessed as residual enzyme activity at 0.1 uM
[11] = target: Dual specificity tyrosine-phosphorylation-regulated kinase 2 (Homo sapiens) (UniProt Q92630); assay: Inhibition of human DYRK2 kinase assessed as residual enzyme activity at 0.1 uM
[12] = target: Epidermal growth factor receptor (Homo sapiens) (UniProt P00533); assay: Inhibition of human EGFR kinase assessed as residual enzyme activity at 0.1 uM
[13] = target: Ephrin type-A receptor 5 (Homo sapiens) (UniProt P54756); assay: Inhibition of human EphA5 kinase assessed as residual enzyme activity at 0.1 uM
[14] = target: Ephrin type-A receptor 1 (Homo sapiens) (UniProt P21709); assay: Inhibition of human EphA1 kinase assessed as residual enzyme activity at 0.1 uM
[15] = target: Tyrosine-protein kinase Fer (Homo sapiens) (UniProt P16591); assay: Inhibition of human Fer kinase assessed as residual enzyme activity at 0.1 uM
[16] = target: Inhibitor of nuclear factor kappa-B kinase subunit alpha (Homo sapiens) (UniProt O15111); assay: Inhibition of human IKKalpha kinase assessed as residual enzyme activity at 0.1 uM
[17] = target: Mitogen-activated protein kinase 8 (Homo sapiens) (UniProt P45983); assay: Inhibition of human JNK1alpha1 assessed as residual enzyme activity at 0.1 uM
[18] = target: Tyrosine-protein kinase Lck (Homo sapiens) (UniProt P06239); assay: Inhibition of human Lck assessed as residual enzyme activity at 0.1 uM
[19] = target: Tyrosine-protein kinase Lyn (Homo sapiens) (UniProt P07948); assay: Inhibition of human Lyn kinase assessed as residual enzyme activity at 0.1 uM
[20] = target: Maternal embryonic leucine zipper kinase (Homo sapiens) (UniProt Q14680); assay: Inhibition of human MELK assessed as residual enzyme activity at 0.1 uM
[21] = target: Misshapen-like kinase 1 (Homo sapiens) (UniProt Q8N4C8); assay: Inhibition of human MINK assessed as residual enzyme activity at 0.1 uM
[22] = target: Dual specificity mitogen-activated protein kinase kinase 6 (Homo sapiens) (UniProt P52564); assay: Inhibition of human MKK6 assessed as residual enzyme activity at 0.1 uM
[23] = target: Myosin light chain kinase, smooth muscle (Homo sapiens) (UniProt Q15746); assay: Inhibition of human MLCK kinase assessed as residual enzyme activity at 0.1 uM
[24] = target: Mitogen-activated protein kinase kinase kinase 9 (Homo sapiens) (UniProt P80192); assay: Inhibition of human MLK1 kinase assessed as residual enzyme activity at 0.1 uM
[25] = target: Protein kinase C alpha type (Homo sapiens) (UniProt P17252); assay: Inhibition of human PKCalpha assessed as residual enzyme activity at 0.1 uM
[26] = target: Protein kinase C gamma type (Homo sapiens) (UniProt P05129); assay: Inhibition of human PKCgamma kinase assessed as residual enzyme activity at 0.1 uM
[27] = target: Serine/threonine-protein kinase D2 (Homo sapiens) (UniProt Q9BZL6); assay: Inhibition of human PKD2 kinase assessed as residual enzyme activity at 0.1 uM
Homo sapiens [28] = species: Homo sapiens; assay: Inhibition of human PKG1alpha kinase assessed as residual enzyme activity at 0.1 uM
[29] = target: Proto-oncogene tyrosine-protein kinase receptor Ret (Homo sapiens) (UniProt P07949); assay: Inhibition of human Ret kinase assessed as residual enzyme activity at 0.1 uM
[30] = target: Macrophage-stimulating protein receptor (Homo sapiens) (UniProt Q04912); assay: Inhibition of human Ron kinase assessed as residual enzyme activity at 0.1 uM
[31] = target: Mitogen-activated protein kinase 14 (Homo sapiens) (UniProt Q16539); assay: Inhibition of human SAPK2a kinase assessed as residual enzyme activity at 0.1 uM
[32] = target: Serine/threonine-protein kinase Sgk1 (Homo sapiens) (UniProt O00141); assay: Inhibition of human SGK assessed as residual enzyme activity at 0.1 uM
[33] = target: SRSF protein kinase 1 (Homo sapiens) (UniProt Q96SB4); assay: Inhibition of human SRPK1 kinase assessed as residual enzyme activity at 0.1 uM
[34] = target: Serine/threonine-protein kinase MARK1 (Homo sapiens) (UniProt Q9P0L2); assay: Inhibition of human MARK1 kinase assessed as residual enzyme activity at 0.1 uM
Homo sapiens [35] = species: Homo sapiens; assay: Inhibition of human PKBalpha assessed as residual enzyme activity at 0.1 uM
[36] = target: Serine/threonine-protein kinase 4 (MST1/STK4) (Homo sapiens) (UniProt Q13043); assay: Inhibition of human MST1 kinase assessed as residual enzyme activity at 0.1 uM

Sequence of Tyrosine-protein kinase ABL1 (Homo sapiens) (P00519 whole entry): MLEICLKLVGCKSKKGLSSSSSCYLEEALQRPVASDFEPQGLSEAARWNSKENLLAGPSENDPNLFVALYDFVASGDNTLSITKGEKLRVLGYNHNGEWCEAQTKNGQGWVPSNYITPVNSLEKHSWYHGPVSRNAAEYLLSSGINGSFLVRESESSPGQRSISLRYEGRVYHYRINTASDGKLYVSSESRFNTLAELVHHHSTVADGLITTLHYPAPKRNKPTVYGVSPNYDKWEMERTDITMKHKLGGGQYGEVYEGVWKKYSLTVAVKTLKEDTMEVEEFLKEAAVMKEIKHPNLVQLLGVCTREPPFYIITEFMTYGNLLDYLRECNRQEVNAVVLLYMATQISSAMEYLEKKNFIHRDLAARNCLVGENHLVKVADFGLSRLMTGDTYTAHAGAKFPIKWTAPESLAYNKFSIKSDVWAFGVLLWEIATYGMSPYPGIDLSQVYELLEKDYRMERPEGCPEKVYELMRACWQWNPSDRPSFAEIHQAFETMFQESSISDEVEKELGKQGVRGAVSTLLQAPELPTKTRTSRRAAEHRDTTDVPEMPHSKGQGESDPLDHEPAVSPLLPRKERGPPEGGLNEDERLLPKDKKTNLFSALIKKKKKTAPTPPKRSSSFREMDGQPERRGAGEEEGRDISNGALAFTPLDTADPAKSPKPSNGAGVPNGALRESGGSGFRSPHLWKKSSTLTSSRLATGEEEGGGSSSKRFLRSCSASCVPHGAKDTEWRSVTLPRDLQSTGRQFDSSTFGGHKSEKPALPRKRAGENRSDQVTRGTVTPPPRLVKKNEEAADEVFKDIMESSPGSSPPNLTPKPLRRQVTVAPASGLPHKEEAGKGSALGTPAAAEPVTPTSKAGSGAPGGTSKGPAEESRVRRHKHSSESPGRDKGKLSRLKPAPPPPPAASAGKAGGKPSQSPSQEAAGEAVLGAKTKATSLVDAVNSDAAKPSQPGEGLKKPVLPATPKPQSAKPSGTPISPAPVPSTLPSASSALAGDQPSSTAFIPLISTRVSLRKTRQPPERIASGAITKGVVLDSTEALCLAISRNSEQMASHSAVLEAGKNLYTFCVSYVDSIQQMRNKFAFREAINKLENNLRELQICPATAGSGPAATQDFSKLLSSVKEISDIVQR
Sequence of Misshapen-like kinase 1 (Homo sapiens) (Q8N4C8 whole entry, looked up): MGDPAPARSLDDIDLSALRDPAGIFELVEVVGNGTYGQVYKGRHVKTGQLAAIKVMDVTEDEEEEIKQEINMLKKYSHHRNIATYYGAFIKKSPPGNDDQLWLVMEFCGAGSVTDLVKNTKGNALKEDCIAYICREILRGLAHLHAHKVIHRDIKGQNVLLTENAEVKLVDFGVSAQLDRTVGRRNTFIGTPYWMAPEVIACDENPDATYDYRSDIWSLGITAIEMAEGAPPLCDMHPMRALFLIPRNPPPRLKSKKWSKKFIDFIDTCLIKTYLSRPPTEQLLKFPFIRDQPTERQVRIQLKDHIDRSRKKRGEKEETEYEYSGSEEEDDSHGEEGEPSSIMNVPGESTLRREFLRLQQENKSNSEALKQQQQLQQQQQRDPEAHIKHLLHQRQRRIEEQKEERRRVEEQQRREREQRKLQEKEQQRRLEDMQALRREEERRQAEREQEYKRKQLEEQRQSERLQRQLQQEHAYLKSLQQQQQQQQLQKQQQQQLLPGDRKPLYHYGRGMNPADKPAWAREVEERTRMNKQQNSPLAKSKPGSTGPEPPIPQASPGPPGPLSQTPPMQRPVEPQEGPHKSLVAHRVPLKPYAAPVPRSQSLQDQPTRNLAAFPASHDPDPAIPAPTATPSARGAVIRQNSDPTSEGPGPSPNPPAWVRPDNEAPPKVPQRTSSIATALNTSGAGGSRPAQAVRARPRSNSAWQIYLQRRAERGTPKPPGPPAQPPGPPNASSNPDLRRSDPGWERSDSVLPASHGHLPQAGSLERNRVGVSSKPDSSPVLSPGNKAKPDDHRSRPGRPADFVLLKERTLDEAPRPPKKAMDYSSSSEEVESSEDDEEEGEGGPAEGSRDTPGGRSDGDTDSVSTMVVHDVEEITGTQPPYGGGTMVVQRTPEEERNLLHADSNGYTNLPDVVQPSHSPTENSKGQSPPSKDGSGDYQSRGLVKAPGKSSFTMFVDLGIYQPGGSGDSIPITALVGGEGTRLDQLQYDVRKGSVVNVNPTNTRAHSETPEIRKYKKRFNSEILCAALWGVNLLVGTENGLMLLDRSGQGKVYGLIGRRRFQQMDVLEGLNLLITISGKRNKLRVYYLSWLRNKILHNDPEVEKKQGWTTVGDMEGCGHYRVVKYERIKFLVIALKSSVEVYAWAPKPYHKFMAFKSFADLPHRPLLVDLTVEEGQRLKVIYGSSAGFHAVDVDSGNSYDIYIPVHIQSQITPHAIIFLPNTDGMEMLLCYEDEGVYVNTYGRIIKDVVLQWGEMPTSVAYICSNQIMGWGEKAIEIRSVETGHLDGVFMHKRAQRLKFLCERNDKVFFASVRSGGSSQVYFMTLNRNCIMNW
Sequence of Mitogen-activated protein kinase 14 (Homo sapiens) (Q16539 whole entry): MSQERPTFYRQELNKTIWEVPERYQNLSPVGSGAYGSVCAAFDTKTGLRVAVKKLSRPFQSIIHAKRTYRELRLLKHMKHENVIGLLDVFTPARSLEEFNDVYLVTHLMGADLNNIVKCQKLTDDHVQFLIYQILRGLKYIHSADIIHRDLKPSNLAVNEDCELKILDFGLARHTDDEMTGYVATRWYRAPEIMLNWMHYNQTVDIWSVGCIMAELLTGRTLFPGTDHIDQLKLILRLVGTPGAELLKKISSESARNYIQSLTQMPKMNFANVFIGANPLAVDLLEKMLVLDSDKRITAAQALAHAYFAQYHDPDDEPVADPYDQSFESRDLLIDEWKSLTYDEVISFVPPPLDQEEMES
Sequence of Ephrin type-A receptor 1 (Homo sapiens) (P21709 whole entry): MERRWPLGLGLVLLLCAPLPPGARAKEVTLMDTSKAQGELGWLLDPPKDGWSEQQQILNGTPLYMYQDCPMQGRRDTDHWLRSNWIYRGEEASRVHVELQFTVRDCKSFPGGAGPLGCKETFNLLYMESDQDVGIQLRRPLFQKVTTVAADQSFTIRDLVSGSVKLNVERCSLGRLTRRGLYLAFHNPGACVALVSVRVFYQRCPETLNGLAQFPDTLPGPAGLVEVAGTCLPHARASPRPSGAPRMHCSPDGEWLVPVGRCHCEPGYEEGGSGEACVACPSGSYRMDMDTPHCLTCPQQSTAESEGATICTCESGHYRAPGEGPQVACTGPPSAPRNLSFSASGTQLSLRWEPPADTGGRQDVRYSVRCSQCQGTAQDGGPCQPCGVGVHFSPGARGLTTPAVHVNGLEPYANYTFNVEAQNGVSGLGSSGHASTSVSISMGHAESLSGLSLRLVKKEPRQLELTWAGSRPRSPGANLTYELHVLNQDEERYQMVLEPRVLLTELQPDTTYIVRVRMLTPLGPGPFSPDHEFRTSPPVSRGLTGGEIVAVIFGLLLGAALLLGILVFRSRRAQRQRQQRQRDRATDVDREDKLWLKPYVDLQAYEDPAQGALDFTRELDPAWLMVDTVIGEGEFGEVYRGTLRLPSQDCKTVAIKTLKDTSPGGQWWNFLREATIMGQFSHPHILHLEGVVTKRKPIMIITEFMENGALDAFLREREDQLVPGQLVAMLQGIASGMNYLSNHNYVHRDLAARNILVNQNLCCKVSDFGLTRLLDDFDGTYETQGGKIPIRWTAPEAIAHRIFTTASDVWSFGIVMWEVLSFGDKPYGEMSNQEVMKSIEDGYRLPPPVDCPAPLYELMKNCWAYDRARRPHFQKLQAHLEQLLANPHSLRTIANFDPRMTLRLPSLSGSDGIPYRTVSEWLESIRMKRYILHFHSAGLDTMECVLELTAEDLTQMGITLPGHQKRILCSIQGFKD
Sequence of Proto-oncogene tyrosine-protein kinase receptor Ret (Homo sapiens) (P07949 whole entry): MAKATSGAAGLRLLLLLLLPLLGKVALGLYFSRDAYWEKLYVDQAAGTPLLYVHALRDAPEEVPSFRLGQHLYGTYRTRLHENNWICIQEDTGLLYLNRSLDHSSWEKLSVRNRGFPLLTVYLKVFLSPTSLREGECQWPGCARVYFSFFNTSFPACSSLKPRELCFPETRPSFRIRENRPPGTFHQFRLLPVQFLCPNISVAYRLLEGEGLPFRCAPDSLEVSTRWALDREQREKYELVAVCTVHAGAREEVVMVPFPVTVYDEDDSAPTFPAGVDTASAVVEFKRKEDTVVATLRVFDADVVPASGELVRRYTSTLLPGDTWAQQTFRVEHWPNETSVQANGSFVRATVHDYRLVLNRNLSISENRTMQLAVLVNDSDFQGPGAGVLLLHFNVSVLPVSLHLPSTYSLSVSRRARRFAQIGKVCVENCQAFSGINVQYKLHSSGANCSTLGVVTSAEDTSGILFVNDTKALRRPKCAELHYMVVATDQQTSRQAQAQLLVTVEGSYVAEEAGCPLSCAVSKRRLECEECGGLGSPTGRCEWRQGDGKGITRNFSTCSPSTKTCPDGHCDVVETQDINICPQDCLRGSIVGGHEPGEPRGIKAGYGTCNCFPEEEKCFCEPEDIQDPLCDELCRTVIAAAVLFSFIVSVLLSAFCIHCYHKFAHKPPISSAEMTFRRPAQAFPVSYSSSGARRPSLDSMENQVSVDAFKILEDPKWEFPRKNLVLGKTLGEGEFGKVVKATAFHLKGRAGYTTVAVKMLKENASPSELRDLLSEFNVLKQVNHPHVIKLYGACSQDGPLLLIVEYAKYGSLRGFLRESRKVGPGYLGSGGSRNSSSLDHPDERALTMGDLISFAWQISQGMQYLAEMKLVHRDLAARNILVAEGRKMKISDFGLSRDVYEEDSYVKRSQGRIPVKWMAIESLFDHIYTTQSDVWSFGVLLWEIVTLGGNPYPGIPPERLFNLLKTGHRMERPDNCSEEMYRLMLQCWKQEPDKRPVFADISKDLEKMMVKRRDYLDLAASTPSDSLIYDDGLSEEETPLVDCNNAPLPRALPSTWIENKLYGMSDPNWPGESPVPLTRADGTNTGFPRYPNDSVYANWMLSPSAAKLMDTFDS

CCN1C(=O)C(C)(C)c2cc3[nH]c4c(c3cc21)CCCc1c(C)n[nH]c1-4
IC50 (MCF7): 0.1 µM | IC50 (MOLT-4): 0.11 µM | Activity [1]: 106% | Activity [2]: 103% | Activity [3]: 87% | Activity [4]: 98% | Activity [5]: 10% | Activity [6]: 71% | Activity [7]: 23% | Activity [8]: 9% | Activity [9]: 66% | Activity [10]: 86% | Activity [11]: 107% | Activity [12]: 107% | Activity [13]: 105% | Activity [14]: 79% | Activity [15]: 53% | Activity [16]: 110% | Activity [17]: 109% | Activity [18]: 48% | Activity [19]: 60% | Activity [20]: 53% | Activity [21]: 110% | Activity [22]: 102% | Activity [23]: 102% | Activity [24]: 16% | Activity [25]: 103% | Activity [26]: 100% | Activity [27]: 105% | Activity (Homo sapiens [28]): 100% | Activity [29]: 1% | Activity [30]: 100% | Activity [31]: 124% | Activity [32]: 99% | Activity [33]: 104% | Activity [34]: 41% | Activity (Homo sapiens [35]): 100% | Activity [36]: 49%
